In data set [1] the test system is TFEB. The experiment in a line: TFEB nuclear accumulation. In kind it is cell-based. Conditions: for nuclear translocation of TFEB: percentage of cells displaying TFEB nuclear accumulation, biological duplicates. In short, it runs like this: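 HeLa and Neuro-2a cells were treated with the CPP combined with an endosome-priming small molecule, or with LLOME. TFEB localization was then followed over time until the protein returned to a cytoplasmic distribution.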

Data set [2] concerns Neuro-2a and HeLa cell lines. In words: Endocytic uptake of AF488-labelled probes by flow cytometry. In kind it is cell-based. Particulars: AF488-H1 added after reagent treatment, biological duplicates. For orientation: In flow cytometry, cells or beads pass a laser one at a time.
Data set [3] has as its system Neuro-2a and HeLa. The experiment in a line: Recovery of LysoTracker Green staining. It is filed as cell-based. Conditions: cell line not specified; biological triplicates. In short, it runs like this: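 HeLa and Neuro-2a cells were exposed to the delivery agent, or LLOME as the reference, then washed. LysoTracker was added at increasing intervals after washing, and lysosomal staining was followed over time to find when it returned to the untreated level.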

The test system of data set [4] is cells.
Data set [5] deals with Chmp1b. In words: Chmp1b recruitment to damaged endosomes. In kind it is cell-based.
Data set [6] relates to Galectin-3 (Gal3). In words: Gal3 recruitment to damaged endosomes. It is filed as cell-based.
Setting [7] is: cells incubated with reagent, washed and imaged, biological duplicates.

Turning to `CO/C1=C\C(C)=C\[C@@H](C)[C@@H](O)[C@@H](C)C/C(C)=C/C=C/[C@H](OC)[C@@H]([C@@H](C)[C@@H](O)[C@H](C)[C@@]2(O)C[C@@H](O)[C@H](C)[C@@H](C(C)C)O2)OC1=O` [bafilomycin], the “nuclear translocation of TFEB” value in data set [1] is listed as “positive control”.
Consider `COC(=O)[C@H](CC(C)C)NC(=O)[C@@H](N)CC(C)C` [LLOME, L-leucyl-L-leucine methyl ester], for which the “uptake of H1” value in data set [2] is on record as “stimulated”. In data set [3], the “recovery time of LysoTracker staining” value is reported as 8 h. For the same molecule, the “toxicity to cells of cell penetration” value in data set [4] is recorded as “delayed loss of viability”. Besides, the Chmp1b recruitment result in data set [5] (Neuro-2a) is on record as “did not trigger”. The “number of Chmp1b puncta” value in data set [5] (setting [7]) was “trigger the recruitment of Chmp1b and Gal3”. The “additional time to return to a cytoplasmic TFEB distribution” value in data set [1] (after the initial 3h, biological triplicates) turned out to be 9 h. Also, the “time TFEB nuclear accumulation is steady or rising after treatment” value in data set [1] (biological triplicates) was found to be 3 h. For the same molecule, the “nuclear translocation of TFEB” value in data set [1] is on record as “triggered the nuclear translocation of TFEB”. The Gal3 recruitment result in data set [6] (Neuro-2a) is recorded as “did not trigger”. Moreover, in data set [6] (setting [7]), the “Gal3 distribution / puncta” value is “trigger the recruitment of Chmp1b and Gal3”.

For the origin of these results see article PMC7502533 (ACS chemical biology, 2020).
